From PubChem
The full list was thinned out, with hits kept by preference.
CHOP inh: inhibitors of CHOP promoter induction, primary screen, cell-based, unfolded protein response, luciferase reporter. CHO-K1 CHOP-promoter luciferase, tunicamycin-induced, 15-18 h. inhibition, % at 10 µM. actives 3.8% (n = 220,000). AID 2732, 2010;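 active = compounds that reduced the stress-induced luciferase reporter signal by more than about 70% of percent inhibition, limit read from the data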
697 NFkB inh: inhibitors of PMA/ionomycin-induced NF-kB reporter, 697 cells, primary screen, B-cell NF-kB inhibitor project, cell-based, luminescence, uHTS; inhibition, % at 4 µM; 697 B-cell NF-kB luciferase reporter, 16 h; actives 0.33% (n = 330,000); in the data active = inhibition above about 35%
UPR CHOP act: activators of apoptotic CHOP UPR arm, primary screen, cell-based, CHO-CHOP luciferase reporter, luminescence, uHTS. AID 449763, 2010. activation, % at 10 µM. UPR activation; percent of tunicamycin response over DMSO baseline. actives 0.34% (n = 330,000);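 active = at 10 µM dose, activation of 40% or more, normalized to positive control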
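Evaluation: % reporter activation, DMSO baseline versus tunicamycin full activation; System: CHO-CHOP luciferase reporter cell line; Input: 500 cells/well; Incubation: 6 h compound treatment, 37 °C; Measured by: Steady-Glo luciferase luminescence; Dosing: one dose, 10 µM in 0.5% DMSO; Buffer or medium: F12 medium, 10% FBS; Benchmarks: positive tunicamycin 10 µg/mL, negative DMSO alone.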
Jurkat NFkB inh: inhibitors of induced NF-kB luciferase reporter, primary screen, TCR NF-kB activation inhibitor project, cell-based, luminescence, uHTS; Jurkat, PMA/ionomycin-induced NF-kB luciferase reporter; actives 0.53% (n = 330,000); inhibition, % at 4 µM; AID 435003, 2010; in the data active = inhibition above about 50%
UPR XBP1 act: activators of adaptive XBP1 UPR arm, primary screen, cell-based, CHO-XBP1 luciferase reporter, luminescence, uHTS | IRE1-XBP1 UPR activation; percent of tunicamycin response, DMSO as zero | AID 463104, 2010 | actives 0.33% (n = 330,000) | activation, % at 20 µM;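 active = versus positive control, 20 µM dose yields 30% or more activation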
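Test system: CHO-XBP1 luciferase reporter cells | Buffer or medium: Serum-containing F12 medium, 10% FBS | Schedule: 6 h compound exposure at 37 °C, 5% CO2 | Detection: Steady-Glo luciferase glow luminescence, 10 min after reagent addition | Read-out basis: Activation, % of tunicamycin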
Large screens that a line does not name were inactive.

Cc1ccc(S(=O)(=O)N/N=C2/CCCCC2C2CCCCC2)cc1[N+](=O)[O-] (stereo not given)	CHOP inh 79
Cc1ccc(C(=O)CC(=O)COc2ccc(Cl)cc2)cc1	CHOP inh 93
NC(=O)c1nc(-c2cccs2)nc2c1[nH]c(=O)n2-c1ccc(F)cc1	CHOP inh 76
Cc1noc(C)c1S(=O)(=O)N1CCC(C(=O)N2CCC(N3CCCCC3)CC2)CC1	none
CC1=NNC(=O)/C1=C\c1cn(-c2ccccc2)nc1-c1cccs1	CHOP inh 110
O=C(CSCc1ccc(Br)cc1)Nc1ccc(S(=O)(=O)N2CCOCC2)cc1	none
COc1ccc(OCC(=O)O/N=C(\N)Cc2ccc(Cl)cc2Cl)cc1	CHOP inh 81
CC1CCCN(c2nc(NCc3ccco3)nc(N)c2[N+](=O)[O-])C1 (stereo not given)	none
Cn1cc(/C=N/n2cnc3sc4c(c3c2=O)CCCC4)c2ccccc21	none
CCOc1ccc(NC(=O)COc2ccc(C(=O)NCCc3ccccc3)cc2)cc1	none
Cc1cccc(Nc2nc(-c3ccc(O)c(O)c3)cs2)n1	UPR CHOP act 100 (no result: CHOP inh)
CC(=O)OCCNc1cc(SC(C)C)c2nonc2c1[N+](=O)[O-]	none
CCOCCCNC(=O)c1c(N)n(-c2ccc3c(c2)OCO3)c2nc3ccccc3nc12	CHOP inh 72.8
COc1ccc(-c2c(C#N)c(N)nc(Sc3ccc(Cl)cc3)c2C#N)cc1	CHOP inh 74
CC(=O)Nc1nc2c(ccc3ccccc32)s1	none (no result: CHOP inh)
Cc1ccc(C2CC(C(F)F)n3ncc(C(=O)Nc4cnn(Cc5ccccc5C)c4)c3N2)cc1 (stereo not given)	CHOP inh 73
Cc1ccc(/C(N)=N/OC(=O)COc2ccccc2Cl)cc1	CHOP inh 70
CCN(CC)C(=O)c1[nH]cnc1C(=O)NCC(=O)OCc1ccccc1	none (no result: CHOP inh)
CCOC(=O)C1=C(C)Nc2ccccc2N=C1NC(=O)c1ccc(Cl)c(S(=O)(=O)N2CCCC2)c1	none
CC(C)COP(=O)(OCC(C)C)C(Nc1ccccc1)c1ccc2c(c1)OCO2 (stereo not given)	CHOP inh 76
O=C(/C=C/c1ccc(Br)cc1)NC(=S)NNC(=O)c1ccco1	CHOP inh 76.5
CCC(C)N(C(=O)CSc1ccc(NC(C)=O)cc1)C1CCS(=O)(=O)C1 (stereo not given)	none
N#C/C(=C(/O)c1ccc([N+](=O)[O-])o1)c1nc2ccccc2[nH]1	none
COc1cccc(NC(=O)C(NC2CCCC2)c2ccccc2)c1 (stereo not given)	CHOP inh 82
Cc1ccc(/C=N/N2CCN(Cc3cccc4ccccc34)CC2)o1	CHOP inh 72
Cc1ccc(NC(=O)C(C)c2ccc(-c3ccccc3)c(F)c2)cc1 (stereo not given)	CHOP inh 73
COc1cccc(NC(=O)c2cc(=O)c3ccccc3o2)c1	none (no result: CHOP inh)
O=C1NC(c2ccccc2)(C(F)(F)F)SC2=NCCCN12 (stereo not given)	none
Cc1cc(=O)[nH]c(Nc2ccc(C(=O)OC(C)C)cc2)n1	CHOP inh 70.5
CCCc1nc(SC2CCCC2)c2c(=O)n(C)c(=O)n(C)c2n1	CHOP inh 75.4
COCCCN(C(=O)c1cc(Cl)nc2ccccc12)c1c(N)n(Cc2ccccc2)c(=O)[nH]c1=O	none (no result: CHOP inh)
CCCc1nc(SCC(=O)N2CCC(C)CC2)c2c(=O)n(C)c(=O)n(C)c2n1	none
CC(=O)C1=C(O)C(=O)N(Cc2ccccc2)C1c1ccc(Br)cc1 (stereo not given)	none (no result: CHOP inh)
Oc1ccc(/C=N/N=C(c2ccccc2)c2ccccc2)c(O)c1O	CHOP inh 70 (no result: 697 NFkB inh, UPR CHOP act, Jurkat NFkB inh, UPR XBP1 act)
CC(=O)N1CCN(CC(=O)Nc2cc(S(=O)(=O)N3CCCCC3)ccc2C)CC1	none (no result: CHOP inh)
COc1ccccc1N1CCN(CCCCOc2cccc3ccccc23)CC1	CHOP inh 84
CCOC(=O)c1c(C)n(C)c2cc(-c3ccc(C)cc3)c(O)cc12	CHOP inh 81.0
CCOc1ccc(-c2ccc(/C=C3/C(=N)N4C(C)=CSC4=NC3=O)o2)c([N+](=O)[O-])c1	CHOP inh 88
NC(=O)c1ccc(N2CCN(c3ncc(C(F)(F)F)cc3Cl)CC2)cc1	none
Cc1ccc(N2CC(NC(=O)N3CCN(C(=O)c4ccco4)CC3)CC2=O)cc1 (stereo not given)	none (no result: CHOP inh)
O=[N+]([O-])c1cccc(-c2nnc(-c3ccccc3)o2)c1	CHOP inh 80.1
Cc1ccc(NC(=O)c2cc(C)n(-c3ccccc3)c2C)cc1	CHOP inh 72.0
Cc1ccc(SCc2cc(=O)[nH]c(N3CCN(Cc4ccccc4)CC3)n2)cc1	CHOP inh 90
O=C(Nc1ccc2oc(-c3cccnc3)nc2c1)c1ccc(Br)o1	CHOP inh 77
CCOC(=O)C1=C(CSc2nc3ccccc3s2)NC(=O)NC1c1cc(C)ccc1C (stereo not given)	CHOP inh 75
Cc1ccc(-c2nc(CSCC(=O)NCCCN3CCOCC3)c(C)o2)cc1	none
CCOC(=O)c1sc2nc(NC(=O)C3CC3)sc2c1C	CHOP inh 99
Cc1oc2c(C)c3oc(=O)c(CCC(=O)N4CCC(C(=O)NCCC(=O)O)(c5ccccc5)CC4)c(C)c3cc2c1C	none (no result: CHOP inh)
Fc1cccc(CN2CCN(Cc3nc(CCc4ccccc4)no3)CC2)c1	none
Cc1cc(N2CCOCC2)nc(-c2ccc([N+](=O)[O-])cc2)n1	none
O=C1/C(=C\c2ccco2)CCC/C1=C\c1ccco1	CHOP inh 87.4
CCOC(=O)C1=C(CS(=O)(=O)c2ccc(F)cc2)NC(=O)NC1c1ccc(O)c(O)c1 (stereo not given)	none (no result: CHOP inh)
Oc1ccccc1Oc1c(F)c(F)nc(N2CCCC2)c1F	CHOP inh 93.5
Cc1cc(NCc2ccccn2)nc2ccccc12	none
COc1ccc(-c2cc3c(nn2)-c2ccccc2C3=O)cc1	CHOP inh 78
CCOc1ccc(-c2nnc3ccc(SCC(=O)Nc4nc5ccccc5s4)nn23)cc1	CHOP inh 70
Cc1cccc(NC(=O)CSc2cccc3cccnc23)c1C	none (no result: CHOP inh)
O=C(c1cscn1)N1CCCC(N2CCN(c3ccc(F)cc3)CC2)C1 (stereo not given)	none (no result: CHOP inh)
COc1ccc2nc(/N=C(\N)NC(=O)N3c4ccccc4Sc4ccccc43)nc(C)c2c1	CHOP inh 77
CCCCCC#CCC#CCC#CCC#CCCCC(=O)O	none
O=C(NNc1ccccc1[N+](=O)[O-])Nc1ccccc1	none
COc1ccc(Cl)cc1NC(=S)N1CCCC1	none
CCOc1ccc(/C=N/NC(=O)NC23CC4CC(CC(C4)C2)C3)cc1O	none (no result: CHOP inh)
CC(C)CCNc1nc2c(c(=O)n(Cc3cccc(F)c3)c(=O)n2C)n1C	CHOP inh 71
Cn1c(CSCc2ccc(Cl)cc2)nnc1SCC(=O)Nc1nccs1	none
